Results published in ChEMBL document CHEMBL1132155, “Endothelin antagonists: substituted mesitylcarboxamides with high potency and selectivity for ET(A) receptors” (J Med Chem, 1999).
Values after ≈ are worked out from the molar mass of the structure shown.

Target: T1, Endothelin-1 receptor (Homo sapiens) (UniProt P25101)
T1 sequence (whole entry): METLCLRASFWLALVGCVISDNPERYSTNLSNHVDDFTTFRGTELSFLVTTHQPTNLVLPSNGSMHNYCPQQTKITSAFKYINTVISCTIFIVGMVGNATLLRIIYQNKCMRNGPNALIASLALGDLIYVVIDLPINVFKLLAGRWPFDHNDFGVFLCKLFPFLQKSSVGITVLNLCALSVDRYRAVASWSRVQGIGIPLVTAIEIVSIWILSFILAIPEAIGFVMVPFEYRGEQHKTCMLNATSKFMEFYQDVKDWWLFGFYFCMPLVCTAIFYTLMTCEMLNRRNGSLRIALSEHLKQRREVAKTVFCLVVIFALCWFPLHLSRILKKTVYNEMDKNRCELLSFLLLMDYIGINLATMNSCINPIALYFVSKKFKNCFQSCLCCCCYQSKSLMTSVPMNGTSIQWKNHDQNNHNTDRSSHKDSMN
Experiment: Competitive binding to Endothelin A receptor by displacement of [125I]ET1 (Relative IC50 was calculated as IC50 of compound/IC50 of TBC11251)
Conditions: not given; call rule not given here
With `Cc1cc(C)c(NC(=O)c2sccc2S(=O)(=O)Nc2onc(C)c2Cl)c(C)c1` the Relative ET-A IC50 was 0.1.
`COc1cc(C#N)c(NC(=O)c2sccc2S(=O)(=O)Nc2onc(C)c2Cl)c(OC)c1OC` gave a Relative ET-A IC50 of 0.01.
For `COc1c(C)cc(C)c(NC(=O)c2sccc2S(=O)(=O)Nc2onc(C)c2Cl)c1C`, the Relative ET-A IC50 was 0.06.
In the case of `Cc1cc2c(cc1CC(=O)c1sccc1S(=O)(=O)Nc1onc(C)c1Cl)OCO2` [SITAXENTAN], the Relative ET-A IC50 is reported as 1.
For `Cc1cc(C)c(NC(=O)c2sccc2S(=O)(=O)Nc2onc(C)c2C)c(C)c1CC#N`, the Relative ET-A IC50 was 0.1.
For `CCOC(=O)N(C(=O)c1sccc1S(=O)(=O)Nc1onc(C)c1Cl)c1c(C)cc(C)c(O)c1C`, the Relative ET-A IC50 was 5.56.
`COC(=O)c1c(C)cc(C)c(NC(=O)c2sccc2S(=O)(=O)Nc2onc(C)c2Cl)c1C` showed a Relative ET-A IC50 of 0.21.
`Cc1cc(C)c(NS(C)(=O)=O)c(C)c1NC(=O)c1sccc1S(=O)(=O)Nc1onc(C)c1Cl` gave a Relative ET-A IC50 of 0.11.
`Cc1cc(C)c(NC(=O)c2sccc2S(=O)(=O)Nc2noc(C)c2Cl)c(C)c1CC#N` gave a Relative ET-A IC50 of 0.06.
With `Cc1cc(C)c(NC(=O)c2sccc2S(=O)(=O)Nc2onc(C)c2C)c(C)c1CO` the Relative ET-A IC50 was 0.07.
`Cc1cc2c(cc1C(C)C(=O)c1sccc1S(=O)(=O)Nc1onc(C)c1Cl)OCO2` (stereo not drawn) showed a Relative ET-A IC50 of 5.63.
For `Cc1cc(C)c(CC(=O)c2sccc2S(=O)(=O)Nc2onc(C)c2Cl)c(C)c1`, the Relative ET-A IC50 was 0.24.
Work on `CC(=O)OCc1c(C)cc(C)c(NC(=O)c2sccc2S(=O)(=O)Nc2onc(C)c2C)c1C` yielded a Relative ET-A IC50 of 0.06.
In the case of `Cc1cc(C)c(NC(=O)c2sccc2S(=O)(=O)Nc2onc(C)c2Cl)c(C)c1CN(C)C`, the Relative ET-A IC50 is reported as 0.88.
For `Cc1cc(C)c(OC(N)=O)c(C)c1NC(=O)c1sccc1S(=O)(=O)Nc1onc(C)c1Cl`, the Relative ET-A IC50 was 0.34.
For `Cc1cc(C)c(NC(=O)c2sccc2S(=O)(=O)Nc2onc(C)c2Cl)c(C)c1CO`, the Relative ET-A IC50 was 0.04.
`Cc1cc(C)c(CNC(=O)c2sccc2S(=O)(=O)Nc2onc(C)c2Cl)c(C)c1` gave a Relative ET-A IC50 of 1.15e+06.
`Cc1cc(C)c(CNC(=O)c2sccc2S(=O)(=O)Nc2onc(C)c2Cl)c(C)c1CC#N` showed a Relative ET-A IC50 of 56.4.
For `CC(=O)OCc1c(C)cc(C)c(NC(=O)c2sccc2S(=O)(=O)Nc2noc(C)c2Cl)c1C`, the Relative ET-A IC50 was 0.03.
With `Cc1cc(C)c(NC(=O)c2sccc2S(=O)(=O)Nc2onc(C)c2Cl)c(C)c1CC#N` the Relative ET-A IC50 was 0.08.
Work on `Cc1cc2c(cc1C(CCBr)C(=O)c1sccc1S(=O)(=O)Nc1onc(C)c1Cl)OCO2` (stereo not drawn) yielded a Relative ET-A IC50 of 38.4.
Compound `CC(=O)OCc1c(C)cc(C)c(NC(=O)c2sccc2S(=O)(=O)Nc2onc(C)c2Cl)c1C` has a Relative ET-A IC50 of 0.06.
`Cc1noc(NS(=O)(=O)c2ccsc2C(=O)Nc2c(C)c(C)c(C)c(C)c2C)c1Cl` gave a Relative ET-A IC50 of 1.97.

System: not listed separately
Experiment: Compound was evaluated for the aqueous solubility (AS) in mg/mL (Measured in 0.2 M phosphate buffer of pH 7.4)
Format: physicochemical
Conditions: read-out: AS
Procedure, shortened: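 Solubility measured in 0.2 M phosphate buffer, pH 7.4. Where a preformed sodium salt was used, it was measured in saline (9 mg/mL).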
With `Cc1cc(C)c(NC(=O)c2sccc2S(=O)(=O)Nc2onc(C)c2Cl)c(C)c1` the solubility was 23 mg/mL (≈ 52.3 mM).
Compound `COc1cc(C#N)c(NC(=O)c2sccc2S(=O)(=O)Nc2onc(C)c2Cl)c(OC)c1OC` has a solubility of 43 mg/mL (≈ 83.8 mM).
For `COc1c(C)cc(C)c(NC(=O)c2sccc2S(=O)(=O)Nc2onc(C)c2Cl)c1C`, the solubility was under 10 mg/mL.
Compound `Cc1cc2c(cc1CC(=O)c1sccc1S(=O)(=O)Nc1onc(C)c1Cl)OCO2` [SITAXENTAN] has a solubility of under 10 mg/mL.
In the case of `Cc1cc(C)c(NC(=O)c2sccc2S(=O)(=O)Nc2onc(C)c2C)c(C)c1CC#N`, the solubility is reported as under 10 mg/mL.
With `Cc1cc(C)c(NS(C)(=O)=O)c(C)c1NC(=O)c1sccc1S(=O)(=O)Nc1onc(C)c1Cl` the solubility was under 10 mg/mL.
`Cc1cc(C)c(NC(=O)c2sccc2S(=O)(=O)Nc2noc(C)c2Cl)c(C)c1CC#N` gave a solubility of 70 mg/mL (≈ 146 mM).
With `Cc1cc(C)c(NC(=O)c2sccc2S(=O)(=O)Nc2onc(C)c2Cl)c(C)c1CO` the solubility was 65 mg/mL (≈ 138 mM).
With `Cc1cc(C)c(NC(=O)c2sccc2S(=O)(=O)Nc2onc(C)c2Cl)c(C)c1CC#N` the solubility was under 10 mg/mL.

System: Rattus norvegicus
Experiment: Compound was evaluated for the effective oral dose in Acute Pulmonary Hypertension Rat Model after administering 2 hours prior to experiment
Format: functional
Conditions: not given
Procedure, shortened: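 Rat model of acute hypoxia-induced pulmonary hypertension. Compound given orally 2 h before hypoxia. Reported value is the lowest tested dose giving 90–100% inhibition of mean pulmonary arterial pressure; mean systemic arterial pressure and heart rate were also monitored. Some entries give % inhibition at 5 mg/kg.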
For `Cc1cc2c(cc1CC(=O)c1sccc1S(=O)(=O)Nc1onc(C)c1Cl)OCO2` [SITAXENTAN], the Effective dose was 5 mg/kg.
`Cc1cc(C)c(NC(=O)c2sccc2S(=O)(=O)Nc2onc(C)c2Cl)c(C)c1CO` showed an Effective dose of 15 mg/kg.
In the case of `Cc1cc(C)c(NC(=O)c2sccc2S(=O)(=O)Nc2onc(C)c2Cl)c(C)c1CC#N`, the Effective dose is reported as 5 mg/kg.
For `CC(=O)OCc1c(C)cc(C)c(NC(=O)c2sccc2S(=O)(=O)Nc2onc(C)c2Cl)c1C`, the Effective dose was 5 mg/kg.

System: Rattus norvegicus
Experiment: Compound was evaluated for the biological half-life when administered orally in Acute Pulmonary Hypertension Rat Model; NM=Not measurable (T1/2 h)
Format: ADME, organism-based
Conditions: in vivo, po
Procedure, shortened: (§1)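 Adult Harlan Sprague–Dawley rats received 50 mg/kg by gavage in 0.5% high-viscosity carboxymethyl cellulose (5 mL/kg). Serial 200 μL tail-vein blood samples were taken at selected times into heparin-coated tubes. Red cells were removed by centrifugation and plasma stored at −80 °C. Plasma proteins were precipitated with acetonitrile before HPLC analysis; serum half-life was derived from these samples.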
For `Cc1cc(C)c(OC(N)=O)c(C)c1NC(=O)c1sccc1S(=O)(=O)Nc1onc(C)c1Cl`, the T1/2 was “Not Active”.

System: not listed separately
Experiment: Compound was evaluated for the biological half-life when administered orally in Acute Pulmonary Hypertension Rat Model
Format: ADME, organism-based
Conditions: in vivo, po
Procedure, shortened: as §1
For `Cc1cc(C)c(NC(=O)c2sccc2S(=O)(=O)Nc2onc(C)c2Cl)c(C)c1`, the half-life was 2.5 h.
Work on `COc1cc(C#N)c(NC(=O)c2sccc2S(=O)(=O)Nc2onc(C)c2Cl)c(OC)c1OC` yielded a half-life of under 1 h.
Work on `COc1c(C)cc(C)c(NC(=O)c2sccc2S(=O)(=O)Nc2onc(C)c2Cl)c1C` yielded a half-life of 1.8 h.
`Cc1cc2c(cc1CC(=O)c1sccc1S(=O)(=O)Nc1onc(C)c1Cl)OCO2` [SITAXENTAN] gave a half-life of 4.1 h.
For `Cc1cc(C)c(NC(=O)c2sccc2S(=O)(=O)Nc2onc(C)c2C)c(C)c1CC#N`, the half-life was 1.8 h.
In the case of `Cc1cc(C)c(NS(C)(=O)=O)c(C)c1NC(=O)c1sccc1S(=O)(=O)Nc1onc(C)c1Cl`, the half-life is reported as 2.1 h.
In the case of `Cc1cc(C)c(NC(=O)c2sccc2S(=O)(=O)Nc2noc(C)c2Cl)c(C)c1CC#N`, the half-life is reported as 3.1 h.
`Cc1cc(C)c(NC(=O)c2sccc2S(=O)(=O)Nc2onc(C)c2Cl)c(C)c1CO` showed a half-life of 1.4 h.
`Cc1cc(C)c(NC(=O)c2sccc2S(=O)(=O)Nc2onc(C)c2Cl)c(C)c1CC#N` showed a half-life of 2.3 h.
`CC(=O)OCc1c(C)cc(C)c(NC(=O)c2sccc2S(=O)(=O)Nc2onc(C)c2Cl)c1C` showed a half-life of 0.5 h.

Target: Endothelin receptor, ET-A/ET-B (Homo sapiens) (UniProt P24530+P25101)
Sequence (P24530 whole entry, looked up, one chain of several): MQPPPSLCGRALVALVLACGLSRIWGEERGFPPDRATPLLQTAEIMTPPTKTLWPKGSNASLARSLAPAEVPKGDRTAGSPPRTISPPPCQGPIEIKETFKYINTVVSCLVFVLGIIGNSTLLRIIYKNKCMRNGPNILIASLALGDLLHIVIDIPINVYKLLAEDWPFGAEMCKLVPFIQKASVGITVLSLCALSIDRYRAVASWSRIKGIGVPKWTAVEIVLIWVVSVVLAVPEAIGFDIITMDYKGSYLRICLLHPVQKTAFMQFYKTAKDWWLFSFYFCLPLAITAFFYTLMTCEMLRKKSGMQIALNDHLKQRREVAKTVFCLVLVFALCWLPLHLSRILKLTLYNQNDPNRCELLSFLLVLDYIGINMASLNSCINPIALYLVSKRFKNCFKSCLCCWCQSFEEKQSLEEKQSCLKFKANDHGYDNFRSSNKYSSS
Experiment: Compound was evaluated for the selectivity of ET-A receptors (ET-B IC50/ ET-A IC50)
Format: protein assay
Conditions: not given
In the case of `Cc1cc(C)c(NC(=O)c2sccc2S(=O)(=O)Nc2onc(C)c2Cl)c(C)c1`, the Selectivity is reported as 7050.
Work on `COc1cc(C#N)c(NC(=O)c2sccc2S(=O)(=O)Nc2onc(C)c2Cl)c(OC)c1OC` yielded a Selectivity of 29200.
Compound `COc1c(C)cc(C)c(NC(=O)c2sccc2S(=O)(=O)Nc2onc(C)c2Cl)c1C` has a Selectivity of 56400.
`Cc1cc2c(cc1CC(=O)c1sccc1S(=O)(=O)Nc1onc(C)c1Cl)OCO2` [SITAXENTAN] showed a Selectivity of 3210.
With `Cc1cc(C)c(NC(=O)c2sccc2S(=O)(=O)Nc2onc(C)c2C)c(C)c1CC#N` the Selectivity was 14600.
In the case of `CCOC(=O)N(C(=O)c1sccc1S(=O)(=O)Nc1onc(C)c1Cl)c1c(C)cc(C)c(O)c1C`, the Selectivity is reported as 1530.
In the case of `COC(=O)c1c(C)cc(C)c(NC(=O)c2sccc2S(=O)(=O)Nc2onc(C)c2Cl)c1C`, the Selectivity is reported as 41900.
For `Cc1cc(C)c(NS(C)(=O)=O)c(C)c1NC(=O)c1sccc1S(=O)(=O)Nc1onc(C)c1Cl`, the Selectivity was 41700.
With `Cc1cc(C)c(NC(=O)c2sccc2S(=O)(=O)Nc2noc(C)c2Cl)c(C)c1CC#N` the Selectivity was 8550.
`Cc1cc(C)c(NC(=O)c2sccc2S(=O)(=O)Nc2onc(C)c2C)c(C)c1CO` gave a Selectivity of 30400.
Compound `Cc1cc(C)c(CC(=O)c2sccc2S(=O)(=O)Nc2onc(C)c2Cl)c(C)c1` has a Selectivity of 9390.
`CC(=O)OCc1c(C)cc(C)c(NC(=O)c2sccc2S(=O)(=O)Nc2onc(C)c2C)c1C` gave a Selectivity of 160000.
In the case of `Cc1cc(C)c(OC(N)=O)c(C)c1NC(=O)c1sccc1S(=O)(=O)Nc1onc(C)c1Cl`, the Selectivity is reported as 6700.
`Cc1cc(C)c(NC(=O)c2sccc2S(=O)(=O)Nc2onc(C)c2Cl)c(C)c1CO` showed a Selectivity of 111000.
`Cc1cc(C)c(CNC(=O)c2sccc2S(=O)(=O)Nc2onc(C)c2Cl)c(C)c1` gave a Selectivity of 0.004.
In the case of `Cc1cc(C)c(CNC(=O)c2sccc2S(=O)(=O)Nc2onc(C)c2Cl)c(C)c1CC#N`, the Selectivity is reported as 95.
Compound `CC(=O)OCc1c(C)cc(C)c(NC(=O)c2sccc2S(=O)(=O)Nc2noc(C)c2Cl)c1C` has a Selectivity of 38400.
Work on `Cc1cc(C)c(NC(=O)c2sccc2S(=O)(=O)Nc2onc(C)c2Cl)c(C)c1CC#N` yielded a Selectivity of 32900.
Work on `Cc1cc2c(cc1C(CCBr)C(=O)c1sccc1S(=O)(=O)Nc1onc(C)c1Cl)OCO2` (stereo not drawn) yielded a Selectivity of 59.
With `CC(=O)OCc1c(C)cc(C)c(NC(=O)c2sccc2S(=O)(=O)Nc2onc(C)c2Cl)c1C` the Selectivity was 850000.
In the case of `Cc1noc(NS(=O)(=O)c2ccsc2C(=O)Nc2c(C)c(C)c(C)c(C)c2C)c1Cl`, the Selectivity is reported as 1080.
